We go through 15 compounds from ChEMBL document CHEMBL3808335, “Discovery of KLS-13019, a Cannabidiol-Derived Neuroprotective Agent, with Improved Potency, Safety, and Permeability” (ACS Med Chem Lett, 2016).

As usually defined, the EC50 is the midpoint of the concentration-response curve. What is called inhibition is the percentage by which the read-out fell short of the control. By Papp A→B is commonly meant the apparent permeability from the apical to the basolateral side of a cell layer. The efflux ratio is a quotient of directional permeabilities that is used to spot active efflux. By solubility (kinetic) is commonly meant solubility judged after dilution from a stock solution rather than from solid. As usually defined, the Ki is the equilibrium dissociation constant of an inhibitor or competing ligand from its target. Low readings indicate higher affinity, high ones lower affinity.

In brackets after ≈: the same amount, converted by molar mass.

Series [1] is described as follows: Neuroprotective activity in rat hippocampal neurons assessed as protection against ethanol induced cell death by measuring neuronal viability after 5 hrs by carboxyfluorescein diacetate dye based fluorimetric analysis. Format: functional, Hippocampal neurone. The method, boiled down:
(§1)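 Ethanol (30 mM) used as toxin. Viability read by CFDA fluorescence, cell death by propidium iodide. Full efficacy defined as the fluorescence of neurons without toxin.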

The nature of series [2]: Neuroprotective activity in rat hippocampal neurons assessed as protection against ethanol induced cell death after 5 hrs by propidium iodide staining based fluorimetric analysis. It is filed as functional, Hippocampal neurone. The method, boiled down:
as §1

The nature of series [3]: Neuroprotective activity in rat hippocampal neurons assessed as protection against ammonium acetate induced cell death after 5 hrs by propidium iodide staining based fluorimetric analysis. It is filed as functional, Hippocampal neurone. The method, boiled down: (§2)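 Ammonium acetate (300 μM) used as toxin. Viability read by CFDA fluorescence, cell death by propidium iodide. Full efficacy defined as the fluorescence of neurons without toxin.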

Series [4] can be described thus: Neuroprotective activity in rat hippocampal neurons assessed as protection against ammonium acetate induced cell death by measuring neuronal viability after 5 hrs by carboxyfluorescein diacetate dye based fluorimetric analysis. Format: functional, Hippocampal neurone. The method, boiled down: as §2
Series [5] addresses Cannabinoid receptor 2 (Homo sapiens) (UniProt P34972). Description: Displacement of [3H]WIN 55212-2 from human recombinant CB2 receptor expressed in CHO cell membranes at 10 uM after 120 mins by scintillation counting analysis. For orientation: Loss of bound radioactivity is the signal in a displacement assay; it reports binding, not function.
Series [6] concerns MDR1. In words: Apparent permeability from apical to basolateral side in MDCK cells expressing MDR1. The following applies: dog.
Series [7] has as its system MDR1. In words: Efflux ratio of permeability from basolateral to apical over apical to basolateral side in MDCK cells expressing MDR1. Conditions: dog.
Series [8] has as its target T1, Cannabinoid receptor 1 (Homo sapiens, UniProt P21554). Description: Displacement of [3H]CP 55940 from human recombinant CB1 receptor expressed in CHO cell membranes at 10 uM after 120 mins by scintillation counting analysis.
Series [9] can be described thus: Toxicity in rat hippocampal neurons assessed as neuronal viability after 5 hrs by carboxyfluorescein diacetate dye based fluorimetric analysis. Further details: species or system Hippocampal neurone. Conditions: read-out: TC50.
Series [10] in a line: Efflux ratio of permeability from basolateral to apical over apical to basolateral side in human Caco cells. The following applies: Caco-2. On the technique in general: Caco-2 monolayers are a common model of the intestinal barrier.
Series [11] is described as follows: Kinetic aqueous solubility of the compound at pH 7.4.
Series [12] can be described thus: Apparent permeability from apical to basolateral side in human Caco cells. The following applies: Caco-2.
The nature of a further series: in vitro. The following applies: rat, rat hippocampal neurons.
In series [13] the target is T1, Cannabinoid receptor 1. In words: Displacement of [3H]CP 55940 from human CB1 receptor after 1 hr by liquid scintillation spectrometry.
The mark [14] stands for this setting: Rattus norvegicus, Hippocampal neurone, 5 h, read-out: EC50.

T1 sequence (P21554 whole entry): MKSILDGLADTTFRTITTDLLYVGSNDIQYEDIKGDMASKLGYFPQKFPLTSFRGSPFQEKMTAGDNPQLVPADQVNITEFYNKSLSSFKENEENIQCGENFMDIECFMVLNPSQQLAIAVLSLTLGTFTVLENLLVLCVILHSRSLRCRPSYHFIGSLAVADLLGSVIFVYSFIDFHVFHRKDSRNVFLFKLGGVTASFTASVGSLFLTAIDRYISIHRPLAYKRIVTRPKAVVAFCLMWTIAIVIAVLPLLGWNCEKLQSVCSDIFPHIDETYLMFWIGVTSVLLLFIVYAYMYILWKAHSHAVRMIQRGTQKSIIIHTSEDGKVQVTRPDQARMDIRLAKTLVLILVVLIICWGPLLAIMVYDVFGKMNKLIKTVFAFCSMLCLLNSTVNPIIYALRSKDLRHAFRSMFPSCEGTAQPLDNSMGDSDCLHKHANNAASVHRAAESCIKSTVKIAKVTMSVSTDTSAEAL
Chain of Cannabinoid receptor 2 (Homo sapiens) (P34972 whole entry): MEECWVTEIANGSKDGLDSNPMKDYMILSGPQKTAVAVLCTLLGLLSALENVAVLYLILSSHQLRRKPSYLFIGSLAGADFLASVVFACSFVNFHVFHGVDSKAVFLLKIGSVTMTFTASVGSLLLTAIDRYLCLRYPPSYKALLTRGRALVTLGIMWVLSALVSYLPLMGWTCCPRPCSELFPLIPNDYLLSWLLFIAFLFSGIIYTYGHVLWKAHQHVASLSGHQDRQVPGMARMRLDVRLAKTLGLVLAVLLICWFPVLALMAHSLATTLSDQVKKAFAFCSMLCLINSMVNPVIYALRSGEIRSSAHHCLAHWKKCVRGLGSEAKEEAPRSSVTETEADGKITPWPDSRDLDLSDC

On to `C=C(C)[C@@H]1CCC(C)=C[C@H]1c1c(O)cc(CCCCC(=O)O)cc1O`, for which the EC50 in [1] (setting [14]) came to 10 µM; in series [2] (setting [14]), 7 µM; in series [3] (setting [14]), 30 µM; in [4] (setting [14]), 4 µM.

As for `C=C(C)[C@@H]1CCC(C)=C[C@H]1c1c(O)cc(CC2CN(C)C2)cc1O`, the 50% effective concentration (EC50) result in [1] (hippocampal neurone), in series [2] (hippocampal neurone), in [3] (hippocampal neurone) and in [4] (hippocampal neurone) was “ND(toxic)” throughout.

With `C=C(C)[C@@H]1CCC(C)=C[C@H]1c1c(O)cc(CC2CN(C(=O)OCC)C2)cc1O`, the concentration giving a half-maximal response (EC50) is 0.03 µM in series [1] (setting [14]), 0.02 µM in series [2] (setting [14]), 0.05 µM in series [3] (setting [14]) and 0.11 µM in series [4] (setting [14]). The inhibition in [5] was 37%; at Cannabinoid receptor 1 [8], 19%. For the same compound, the Papp A→B with MDR1 [6] came out at 11 ×10⁻⁶ cm/s; in [12] it was 22 ×10⁻⁶ cm/s. Moreover, the efflux ratio with MDR1 [7] came out at 0.97; in series [10], 0.5. Besides, the CC50 at 5 h in series [9] is > 100 µM. The solubility (kinetic) in series [11] stood at 16.6 µM (≈ 6.4 µg/mL). In “in vitro”, the selectivity ratio at 5 h was found to be 900.

On to `C=C(C)[C@@H]1CCC(C)=C[C@H]1c1c(O)cc(CCn2ccnn2)cc1O`, for which the EC50 in series [1] (setting [14]) amounted to 5 µM; in series [2] (setting [14]), 2 µM; in series [3] (setting [14]), 1 µM; in series [4] (setting [14]), 3 µM. Moreover, the inhibition in series [5] was determined as 1%; on Cannabinoid receptor 1 [8], 6%. Further, in [9], the CC50 at 5 h was > 100 µM.

For the compound `C=C(C)[C@@H]1CCC(C)=C[C@H]1c1c(O)cc(CC(=O)N2CCOCC2)cc1O`, the EC50 in series [1] (setting [14]), in series [2] (setting [14]), in series [3] (setting [14]) and in series [4] (setting [14]) was > 100 µM throughout.

As for `C=C(C)[C@@H]1CCC(C)=C[C@H]1c1c(O)cc(CCCCC)cc1O` [CANNABIDIOL], the EC50 in series [1] (setting [14]) came to 1 µM; in series [2] (setting [14]) it was 3 µM; in series [3] (setting [14]) it was 4 µM; in series [4] (setting [14]) it was 2 µM. Also, the Papp A→B is < 2.23 ×10⁻⁶ cm/s with MDR1 [6] and < 1.5 ×10⁻⁶ cm/s in series [12]. For the same compound, the CC50 at 5 h in [9] was found to be 33 µM. In addition, the kinetic solubility in [11] was determined as 17 µM (≈ 5.35 µg/mL).

`C=C(C)[C@@H]1CCC(C)=C[C@H]1c1c(O)cc(CCn2nccn2)cc1O`: the EC50 in [1] (setting [14]), in series [2] (setting [14]), in [3] (setting [14]) and in series [4] (setting [14]) was > 100 µM throughout.

As for `C=C(C)[C@@H]1CCC(C)=C[C@H]1c1c(O)cc(CCCCCO)cc1O`, the EC50 in [1] (setting [14]) was 54 µM; in series [2] (setting [14]) it was > 100 µM; in series [3] (setting [14]), > 100 µM; in series [4] (setting [14]) it was > 100 µM.

For the compound `C=C(C)[C@@H]1CCC(C)=C[C@H]1c1c(O)cc(CCN2CCOCC2)cc1O`, the EC50 in series [1] (setting [14]) was 5 µM; in [2] (setting [14]), 24 µM; in [3] (setting [14]), 20 µM; in series [4] (setting [14]), > 100 µM.

Take `C=C(C)[C@@H]1CCC(C)=C[C@H]1c1c(O)cc(O)cc1CC1CN(C(C)=O)C1`: the EC50 in [1] (setting [14]), in series [2] (setting [14]), in series [3] (setting [14]) and in series [4] (setting [14]) was > 100 µM in each case.

`CCCCCCC(C)(C)c1cc(O)c(C2CCCCC2)c(O)c1`: on Cannabinoid receptor 1 [13], the Ki stood at 0.011 µM.

On to `C=C(C)[C@@H]1CCC(C)=C[C@H]1c1c(O)cc(CCNC(C)=O)cc1O`, for which the EC50 in [1] (setting [14]) is 30 µM; in series [2] (setting [14]) it was 17 µM; in series [3] (setting [14]), > 100 µM; in [4] (setting [14]) it was > 100 µM.

With `C=C(C)[C@@H]1CCC(C)=C[C@H]1c1c(O)cc(CC2CN(C(C)=O)C2)cc1O`, the EC50 was 0.08 µM in series [1] (setting [14]), 0.05 µM in series [2] (setting [14]), 0.04 µM in series [3] (setting [14]) and 0.04 µM in series [4] (setting [14]). Also, the inhibition in series [5] was 56%; on Cannabinoid receptor 1 [8] it was 13%. For the same compound, the Papp A→B with MDR1 [6] is 35 ×10⁻⁶ cm/s; in series [12], 49 ×10⁻⁶ cm/s. In addition, the efflux ratio in the series with MDR1 [7] was 1.02; in series [10] it was 0.53. Moreover, the CC50 at 5 h in [9] is 300 µM. Further, the kinetic solubility in [11] stood at 87 µM (≈ 30.9 µg/mL). Moreover, the selectivity ratio at 5 h in the series “in vitro” is 7500.

Turning to `C=C(C)[C@@H]1CCC(C)=C[C@H]1c1c(O)cc(CCOCC)cc1O`, the EC50 came out at 0.3 µM in series [1] (setting [14]), 3 µM in series [2] (setting [14]), 0.2 µM in series [3] (setting [14]) and 36 µM in series [4] (setting [14]).

`C=C(C)[C@@H]1CCC(C)=C[C@H]1c1c(O)cc(CC2COC2)cc1O`: the EC50 amounted to 18 µM in series [1] (setting [14]), 10 µM in series [2] (setting [14]), 20 µM in series [3] (setting [14]) and 35 µM in [4] (setting [14]).
